Assay results pooled from the literature.
Lines come from different studies, so protocols differ. Values after ≈ are worked out from the molar mass of the structure shown.

Compound	tested on	test	test system	setting	endpoint	value
COCCCNC(=O)c1ccc(-c2nc3ccc4[nH]ncc4c3c3c2CCCC3)cc1	K562	cell growth or viability, resazurin	–	72 h	GI50	> 10 µM
Cc1ccc2[nH]nc(-c3nnc(Nc4ccc(Cl)cc4)s3)c2c1	Staphylococcus epidermidis	microbial growth	ATCC12228	–	MIC	133 µg/mL (≈ 389 µM)
CC(=O)OC[C@H]1O[C@@H](n2cnc(N)nc2=O)[C@H](OC(C)=O)[C@@H]1OC(C)=O	OCI-Ly1	cell growth or viability, ATP luminescence	–	1 µM, 5 days	viability	153%
CCCCCCCCCCCCCCCCCCOc1ccc(CC(=O)OCC[N+](CC)(CC)CC)cc1	HOP-92	cell growth or viability, SRB	–	10 µM	inhibition	13.3%
CN(C)CCNC(=O)c1ccc(-c2nc3ccc4[nH]ncc4c3c3c2CCCC3)s1	K562	cell growth or viability, resazurin	–	72 h	GI50	0.805 µM
CCCCCCCCCCCCCCCCCCOc1cccc(CC(=O)OCC[N+](CC)(CC)CC)c1	HOP-92	cell growth or viability, SRB	–	10 µM	inhibition	47.7%
O=C(Nc1nccs1)c1ccc(-c2nc3ccc4[nH]ncc4c3c3c2CCCC3)cc1	K562	cell growth or viability, resazurin	–	72 h	GI50	> 10 µM
O=C(/C=C/c1cccc(C(=O)NO)c1)NO	OCI-Ly1	cell growth or viability, ATP luminescence	–	0.5 µM, 5 days	viability	108%
CN(C)CCN(C)C(=O)c1ccc(-c2nc3ccc4[nH]ncc4c3c3c2CC(C)(C)CC3)cc1	K562	cell growth or viability, resazurin	–	72 h	GI50	> 10 µM
O=C(CCCCCCC(=O)Nc1ccccc1)NO	OCI-Ly1	cell growth or viability, ATP luminescence	–	0.5 µM, 5 days	viability	74.3%
CC[C@H]1OC(=O)[C@H](C)[C@@H](O[C@H]2C[C@@](C)(OC)[C@@H](O)[C@H](C)O2)[C@H](C)[C@@H](O[C@@H]2O[C@H](C)C[C@H](N(C)C)[C@H]2O)[C@](C)(O)C[C@@H](C)CN(C)[C@H](C)[C@@H](O)[C@]1(C)O	Staphylococcus epidermidis	microbial growth	ATCC12228	–	MIC	< 98 µg/mL
O=C(Nc1cccc(Br)c1)c1cccc(S(=O)(=O)N2CCCCCC2)c1	OCI-Ly1	cell growth or viability, ATP luminescence	–	0.1 µM, 5 days	viability	178%
Cc1ccc2[nH]nc(-c3nnc(Nc4cc(Cl)cc(Br)c4)s3)c2c1	Staphylococcus epidermidis	microbial growth	ATCC12228	–	MIC	210 µg/mL (≈ 498 µM)
CCCCCCCCCCCCCCCCCCOc1cccc(CC(=O)OCC[N+]2(C)CCOCC2)c1	HOP-62	cell growth or viability, SRB	–	10 µM	inhibition	9.38%
CN[C@H](CC(C)C)C(=O)N[C@H]1C(=O)N[C@@H](CC(N)=O)C(=O)N[C@H]2C(=O)N[C@H]3C(=O)N[C@H](C(=O)N[C@H](C(=O)O)c4cc(O)cc(O)c4-c4cc3ccc4O)[C@H](O)c3ccc(c(Cl)c3)Oc3cc2cc(c3O[C@@H]2O[C@H](CO)[C@@H](O)[C@H](O)[C@H]2O[C@H]2C[C@](C)(N)[C@H](O)[C@H](C)O2)Oc2ccc(cc2Cl)[C@H]1O	Staphylococcus epidermidis	microbial growth	MRSE	clinical isolate	MIC90	2 µg/mL (≈ 1.38 µM)
CCCCCCCCCCCCCCCCCCOc1ccccc1CC(=O)OCC[N+]1(C)CCOCC1	HOP-62	cell growth or viability, SRB	–	10 µM	inhibition	44.4%
O=C(Nc1ccc(Cl)cc1)C1CCCN(C(=O)c2cc(C(F)(F)F)cc(C(F)(F)F)c2)C1 (racemic)	OCI-Ly1	cell growth or viability, ATP luminescence	–	0.5 µM, 5 days	viability	137%
CCc1nc(C(N)=O)c(Nc2ccc(N3CCC(N4CCN(C)CC4)CC3)c(OC)c2)nc1NC1CCOCC1	K562	cell growth or viability, resazurin	–	72 h	GI50	2.3 µM
Cc1cc(O)cc(Nc2nnc(-c3n[nH]c4ccc(C)cc34)s2)c1	Staphylococcus epidermidis	microbial growth	ATCC12228	–	MIC	201 µg/mL (≈ 596 µM)
CCCCCCCCCCCCCCCCCCOc1ccc(CC(=O)OCCC[N+](C)(C)C)cc1	HOP-92	cell growth or viability, SRB	–	10 µM	inhibition	22.1%
CC1(C)S[C@@H]2[C@H](NC(=O)[C@H](N)c3ccccc3)C(=O)N2[C@H]1C(=O)O	Staphylococcus epidermidis	microbial growth	–	clinical isolate	MIC50	8 µg/mL (≈ 22.9 µM)
CCCCCCCCCCCCCCCCCCOc1ccccc1CC(=O)OCC[N+]1(C)CCCC1	HOP-92	cell growth or viability, SRB	–	10 µM	inhibition	67.3%
CC(=O)NC[C@H]1CN(c2ccc(N3CCOCC3)c(F)c2)C(=O)O1	Staphylococcus epidermidis	microbial growth	–	clinical isolate	MIC90	2 µg/mL (≈ 5.93 µM)
Cc1n[nH]c2ccc3nc(-c4ccc(C(=O)NCCN(C)C)cc4)c4c(c3c12)CCCC4	K562	cell growth or viability, resazurin	–	72 h	GI50	1.2 µM
CC[C@H]1OC(=O)[C@H](C)[C@@H](O[C@H]2C[C@@](C)(OC)[C@@H](O)[C@H](C)O2)[C@H](C)[C@@H](O[C@@H]2O[C@H](C)C[C@H](N(C)C)[C@H]2O)[C@](C)(O)C[C@@H](C)/C(=N\OCOCCOC)[C@H](C)[C@@H](O)[C@]1(C)O	Staphylococcus epidermidis	microbial growth	–	clinical isolate	MIC50	32 µg/mL (≈ 38.2 µM)
CN(C)CCNC(=O)c1ccc(-c2nc3ccc4[nH]ncc4c3c3c2CCCC3)c(F)c1	K562	cell growth or viability, resazurin	–	72 h	GI50	1.1 µM
COc1c(N2C[C@@H]3CCCN[C@@H]3C2)c(F)cc2c(=O)c(C(=O)O)cn(C3CC3)c12	Staphylococcus epidermidis	microbial growth, broth dilution	–	clinical isolate	MIC50	0.5 µg/mL (≈ 1.25 µM)
CCCCCCCCCCCCCCCCCCOc1cccc(CC(=O)OCC[N+]2(C)CCCCC2)c1	HOP-92	cell growth or viability, SRB	–	10 µM	inhibition	19%
Cc1n[nH]c2ccc3nc(-c4ccc(C(=O)NCCN(C)C)nc4)c4c(c3c12)CCCCC4	K562	cell growth or viability, resazurin	–	72 h	GI50	8.5 µM
